Laboratory results reported in ChEMBL document CHEMBL4808168, “The Discovery of Two Novel Classes of 5,5-Bicyclic Nucleoside-Derived PRMT5 Inhibitors for the Treatment of Cancer” (J Med Chem, 2021).
≈ marks a conversion by molar mass, not a printed value.

Columns and labels:
[1] = Unbound volume of distribution in rat; format: ADME; conditions: in vivo
[2] = Solubility of the compound in FaSSIF at pH 7 at 200 uM incubated for 24 hrs by UV-vis detection based HPLC analysis; format: physicochemical
[3] = target: Protein arginine N-methyltransferase 5 (Homo sapiens, UniProt O14744); assay: Inhibition of PRMT5 (unknown origin) assessed as inhibition of symmetric dimethylation of arginine incubated for 3 days by fluorescence based cellular target engagement assay
Protein arginine N-methyltransferase 5, sequence (O14744 whole entry): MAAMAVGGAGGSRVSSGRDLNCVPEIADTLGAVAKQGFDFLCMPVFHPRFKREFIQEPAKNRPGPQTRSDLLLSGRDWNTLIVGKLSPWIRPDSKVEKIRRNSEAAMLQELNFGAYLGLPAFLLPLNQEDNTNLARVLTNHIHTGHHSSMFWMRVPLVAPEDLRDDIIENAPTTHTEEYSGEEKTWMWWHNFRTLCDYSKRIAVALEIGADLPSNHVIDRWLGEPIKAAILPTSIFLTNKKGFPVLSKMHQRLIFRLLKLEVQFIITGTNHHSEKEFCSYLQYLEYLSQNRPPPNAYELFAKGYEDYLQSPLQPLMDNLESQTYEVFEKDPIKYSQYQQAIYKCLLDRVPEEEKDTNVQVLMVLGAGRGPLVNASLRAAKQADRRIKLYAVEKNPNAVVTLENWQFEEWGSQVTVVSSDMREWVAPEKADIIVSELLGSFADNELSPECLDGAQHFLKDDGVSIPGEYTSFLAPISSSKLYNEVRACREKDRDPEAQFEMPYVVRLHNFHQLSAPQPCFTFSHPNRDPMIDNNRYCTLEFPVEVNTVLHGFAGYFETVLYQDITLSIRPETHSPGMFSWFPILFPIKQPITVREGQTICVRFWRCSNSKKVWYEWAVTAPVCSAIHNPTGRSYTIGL
Outline: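 MCF-7 cells (4000/well, collagen-coated plates) in EMEM with 0.01 mg/mL insulin and 10% FBS; 10-point 1:3 titration from 10,000 nM; 3 days at 37 °C/5% CO2; fixed, permeabilized, anti-SDMA antibody, then Alexa488 anti-rabbit IgG plus Hoechst; nuclear fluorescence by high-content imaging versus DMSO; EC50 by four-parameter robust fit.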

[4] = Unbound clearance in rat; format: ADME; conditions: in vivo
[5] = Oral bioavailability in rat; format: ADME, organism-based; conditions: in vivo
[6] = tested on: Z-138; assay: Antiproliferative activity against human Z138 cells incubated for 10 days by cell titer-glo assay; format: functional, cell-based; conditions: Z-138, 240 h
[7] = Solubility of the compound in […] at pH 2 at 200 uM incubated for 24 hrs by UV-vis detection based HPLC analysis; format: physicochemical
Outline: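 10 mM DMSO stock added to 10 mM potassium phosphate buffer at pH 2 or pH 7, or FaSSIF pH 6.5, to 200 μM total; 24 h equilibration, filtration, then reverse-phase HPLC with UV–vis detection.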

[8] = MRT in rat; format: ADME; conditions: in vivo
[9] = Plasma clearance in rat; format: ADME

Vdu [1]	solubility at 24 h, 200 µM [2]	EC50 [3]	CL free [4]	bioavailability [5]	solubility at 24 h, 200 µM [7]	MRT [8]	clearance [9]	Compound	EC50 [6]
136 L/kg	20 µM (≈ 10.2 µg/mL)	2.9 nM	1559 mL/min/kg	10%	147 µM (≈ 74.9 µg/mL)	1.6 h	15 mL/min/kg	Nc1nc2cc(C[C@@H]3CC[C@@]4(O)[C@@H]3C[C@@H](n3ccc5c(N)ncnc53)[C@@H]4O)ccc2cc1Br	6.9 nM
79 L/kg	60 µM (≈ 28 µg/mL)	1.2 nM	1045 mL/min/kg	8%	159 µM (≈ 74.2 µg/mL)	1.3 h	46 mL/min/kg	Nc1nc2cc(C[C@@H]3CC[C@@]4(O)[C@@H]3O[C@@H](n3ccc5c(N)ncnc53)[C@@H]4O)ccc2cc1Cl	3.2 nM
20 L/kg	118 µM (≈ 53 µg/mL)	14 nM	351 mL/min/kg	51%	159 µM (≈ 71.5 µg/mL)	1 h	32 mL/min/kg	Cc1ncnc2c1ccn2[C@@H]1O[C@@H]2[C@H](Cc3ccc4cc(F)c(N)nc4c3)CC[C@]2(O)[C@H]1O	23 nM
–	–	5.3 nM	–	–	–	–	–	Nc1nc2cc(C[C@@H]3CC[C@@]4(O)[C@@H]3O[C@@H](n3ccc5c(C6CC6)ncnc53)[C@@H]4O)ccc2cc1Br	67 nM
116 L/kg	21 µM (≈ 11 µg/mL)	3.2 nM	1337 mL/min/kg	11%	151 µM (≈ 79.3 µg/mL)	1.5 h	31 mL/min/kg	Cc1nc(N)c2ccn([C@@H]3O[C@@H]4[C@H](Cc5ccc6cc(Br)c(N)nc6c5)CC[C@]4(O)[C@H]3O)c2n1	6.4 nM
80 L/kg	110 µM (≈ 51.5 µg/mL)	2.8 nM	844 mL/min/kg	30%	156 µM (≈ 73.1 µg/mL)	1.6 h	40 mL/min/kg	Nc1nc2cc(C[C@@H]3CC[C@@]4(O)[C@@H]3O[C@@H](n3ccc5c(N)ncnc53)[C@@H]4O)c(F)cc2cc1F	20 nM
82 L/kg	35 µM (≈ 17.9 µg/mL)	1.3 nM	940 mL/min/kg	10%	162 µM (≈ 82.8 µg/mL)	1.5 h	25 mL/min/kg	Nc1nc2cc(C[C@@H]3CC[C@@]4(O)[C@@H]3O[C@@H](n3ccc5c(N)ncnc53)[C@@H]4O)ccc2cc1Br	1.7 nM
52 L/kg	–	9.9 nM	900 mL/min/kg	20%	–	1 h	31 mL/min/kg	CNc1ncnc2c1ccn2[C@@H]1O[C@@H]2[C@H](Cc3ccc4cc(Br)c(N)nc4c3)CC[C@]2(O)[C@H]1O	16 nM
34 L/kg	< 1 µM	1.2 nM	412 mL/min/kg	2%	158 µM (≈ 74.1 µg/mL)	1.4 h	22 mL/min/kg	Nc1nc2cc(O[C@H]3CC[C@@]4(O)[C@@H]3O[C@@H](n3ccc5c(N)ncnc53)[C@@H]4O)ccc2cc1Cl	7.5 nM
24 L/kg	137 µM (≈ 61.2 µg/mL)	3.2 nM	523 mL/min/kg	–	151 µM (≈ 67.4 µg/mL)	0.8 h	106 mL/min/kg	Cc1cc2ccc(C[C@@H]3CC[C@@]4(O)[C@@H]3O[C@@H](n3ccc5c(N)ncnc53)[C@@H]4O)cc2nc1N	0.77 nM
222 L/kg	14 µM (≈ 7.38 µg/mL)	5.3 nM	3143 mL/min/kg	68%	163 µM (≈ 86 µg/mL)	1.2 h	12 mL/min/kg	CNc1ncnc2c1ccn2[C@@H]1O[C@@H]2[C@@H](Oc3ccc4cc(Br)c(N)nc4c3)CC[C@]2(O)[C@H]1O	23 nM
11 L/kg	< 1 µM	0.9 nM	289 mL/min/kg	–	158 µM (≈ 71.5 µg/mL)	0.6 h	49 mL/min/kg	Nc1nc2cc(O[C@H]3CC[C@@]4(O)[C@@H]3O[C@@H](n3ccc5c(N)ncnc53)[C@@H]4O)ccc2cc1F	27 nM
111 L/kg	142 µM (≈ 64 µg/mL)	2.3 nM	1029 mL/min/kg	28%	163 µM (≈ 73.4 µg/mL)	1.3 h	18 mL/min/kg	Nc1nc2cc(C[C@@H]3CC[C@@]4(O)[C@@H]3O[C@@H](n3ccc5c(N)ncnc53)[C@@H]4O)ccc2cc1F	8.3 nM
–	–	> 10 nM	–	–	–	–	–	Nc1nc2cc(O[C@@H]3CC[C@@]4(O)[C@@H]3O[C@@H](n3ccc5c(N)ncnc53)[C@@H]4O)ccc2cc1Br	> 10 nM
–	–	11 nM	–	–	–	–	–	Cc1ncnc2c1ccn2[C@@H]1C[C@@H]2[C@@H](Cc3ccc4cc(F)c(N)nc4c3)CC[C@]2(O)[C@H]1O	63 nM
68 L/kg	164 µM (≈ 70.8 µg/mL)	9.9 nM	648 mL/min/kg	–	181 µM (≈ 78.1 µg/mL)	1.7 h	101 mL/min/kg	Cc1ncnc2c1ccn2[C@@H]1O[C@@H]2[C@H](Cc3ccc4ccc(N)nc4c3)CC[C@]2(O)[C@H]1O	< 0.5 nM
–	–	32 nM	–	–	–	–	–	Nc1nc2cc(O[C@H]3CC[C@@]4(O)[C@@H]3O[C@@H](n3ccc5cncnc53)[C@@H]4O)ccc2cc1Br	20 nM
28 L/kg	< 1 µM	1.2 nM	349 mL/min/kg	10%	128 µM (≈ 65.7 µg/mL)	1.8 h	49 mL/min/kg	Nc1nc2cc(O[C@H]3CC[C@@]4(O)[C@@H]3O[C@@H](n3ccc5c(N)ncnc53)[C@@H]4O)ccc2cc1Br	3.7 nM
83 L/kg	22 µM (≈ 10.2 µg/mL)	0.87 nM	424 mL/min/kg	64%	184 µM (≈ 85.4 µg/mL)	1.7 h	21 mL/min/kg	Cc1ncnc2c1ccn2[C@@H]1C[C@@H]2[C@H](Cc3ccc4cc(Cl)c(N)nc4c3)CC[C@]2(O)[C@H]1O	2.2 nM
30 L/kg	116 µM (≈ 52.4 µg/mL)	38 nM	345 mL/min/kg	–	152 µM (≈ 68.6 µg/mL)	1.5 h	16 mL/min/kg	Cc1ncnc2c1ccn2[C@@H]1O[C@@H]2[C@@H](Oc3ccc4cc(F)c(N)nc4c3)CC[C@]2(O)[C@H]1O	172 nM
143 L/kg	14 µM (≈ 7.12 µg/mL)	1.1 nM	835 mL/min/kg	74%	199 µM (≈ 101 µg/mL)	1.5 h	13 mL/min/kg	Cc1ncnc2c1ccn2[C@@H]1C[C@@H]2[C@H](Cc3ccc4cc(Br)c(N)nc4c3)CC[C@]2(O)[C@H]1O	1.6 nM
59 L/kg	2 µM (≈ 0.936 µg/mL)	4 nM	710 mL/min/kg	71%	160 µM (≈ 74.9 µg/mL)	1.4 h	8 mL/min/kg	Cc1ncnc2c1ccn2[C@@H]1O[C@@H]2[C@@H](Oc3ccc4cc(Cl)c(N)nc4c3)CC[C@]2(O)[C@H]1O	24 nM
–	–	21 nM	–	–	–	–	–	Cc1ncnc2c1ccn2[C@@H]1O[C@@H]2[C@@H](Cc3ccc4cc(Cl)c(N)nc4c3)CC[C@]2(O)[C@H]1O	26 nM
34 L/kg	114 µM (≈ 53.4 µg/mL)	4.6 nM	541 mL/min/kg	24%	158 µM (≈ 74 µg/mL)	1 h	60 mL/min/kg	Nc1nc2cc(C[C@@H]3CC[C@@]4(O)[C@@H]3O[C@@H](n3cc(F)c5c(N)ncnc53)[C@@H]4O)ccc2cc1F	5.6 nM
43 L/kg	29 µM (≈ 13.5 µg/mL)	2.5 nM	667 mL/min/kg	41%	148 µM (≈ 69 µg/mL)	1.1 h	24 mL/min/kg	Cc1ncnc2c1ccn2[C@@H]1O[C@@H]2[C@H](Cc3ccc4cc(Cl)c(N)nc4c3)CC[C@]2(O)[C@H]1O	6.9 nM
148 L/kg	21 µM (≈ 10.7 µg/mL)	< 0.5 nM	2163 mL/min/kg	46%	186 µM (≈ 94.9 µg/mL)	1.1 h	27 mL/min/kg	Cc1ncnc2c1ccn2[C@@H]1O[C@@H]2[C@H](Cc3ccc4cc(Br)c(N)nc4c3)CC[C@]2(O)[C@H]1O	1.4 nM
54 L/kg	83 µM (≈ 38.9 µg/mL)	1.7 nM	430 mL/min/kg	29%	171 µM (≈ 80.1 µg/mL)	2.1 h	25 mL/min/kg	Nc1nc2cc(C[C@@H]3CC[C@@]4(O)[C@@H]3O[C@@H](n3ccc5c(N)ncnc53)[C@@H]4O)cc(F)c2cc1F	5.6 nM
